Data published in ChEMBL document CHEMBL1125317, “3-Hydroxy-3-methylglutaryl-coenzyme A reductase inhibitors. 9. The synthesis and biological evaluation of novel simvastatin analogs” (J Med Chem, 1992).

Assays:
Rattus norvegicus = assay: […] acute inhibition of [14C]cholesterol synthesis in the rat post peroral administration of the test compound at 0.45 mg/kg; assay type: functional; settings: route oral
Procedure, shortened: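 Rats given a single oral dose of 0.45 mg/kg; [14C]acetate incorporation into cholesterol measured 1 h after dosing as index of acute cholesterol synthesis inhibition.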

Canis familiaris = assay: Compound tested […] for % change of plasma cholesterol in cholestyramine-primed dogs after oral administration at 4 mg/kg; assay type: functional, Canis lupus familiaris
[1] = molecular target: T1, 3-hydroxy-3-methylglutaryl-coenzyme A reductase (Homo sapiens, UniProt P04035); assay: The compound was tested in vitro for inhibitory activity against HMG-CoA reductase
T1 sequence (P04035 whole entry): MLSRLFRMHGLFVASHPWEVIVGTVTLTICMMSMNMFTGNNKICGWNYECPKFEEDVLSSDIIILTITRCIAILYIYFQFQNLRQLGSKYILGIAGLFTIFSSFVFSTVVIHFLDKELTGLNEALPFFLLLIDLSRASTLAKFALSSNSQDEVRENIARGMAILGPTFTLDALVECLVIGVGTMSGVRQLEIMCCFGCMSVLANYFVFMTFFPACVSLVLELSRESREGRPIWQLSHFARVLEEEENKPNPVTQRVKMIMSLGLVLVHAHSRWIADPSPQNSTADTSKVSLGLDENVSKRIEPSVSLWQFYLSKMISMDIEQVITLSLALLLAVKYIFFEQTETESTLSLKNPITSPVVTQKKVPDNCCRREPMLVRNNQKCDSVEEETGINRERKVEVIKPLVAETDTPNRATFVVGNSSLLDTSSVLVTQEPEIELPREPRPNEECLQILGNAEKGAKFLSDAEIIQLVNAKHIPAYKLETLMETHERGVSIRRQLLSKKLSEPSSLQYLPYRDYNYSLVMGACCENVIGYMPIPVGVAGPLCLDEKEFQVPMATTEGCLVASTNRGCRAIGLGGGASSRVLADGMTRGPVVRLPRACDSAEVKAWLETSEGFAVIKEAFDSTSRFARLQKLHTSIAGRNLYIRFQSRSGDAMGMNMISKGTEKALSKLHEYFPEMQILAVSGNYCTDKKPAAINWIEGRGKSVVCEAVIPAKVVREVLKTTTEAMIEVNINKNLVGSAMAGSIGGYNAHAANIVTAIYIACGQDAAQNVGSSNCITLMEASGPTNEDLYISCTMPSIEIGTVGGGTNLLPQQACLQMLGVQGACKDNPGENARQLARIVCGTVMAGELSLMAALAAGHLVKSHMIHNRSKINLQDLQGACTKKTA

| Compound | Change (Rattus norvegicus) [%] | Change (Canis familiaris) [%] | IC50 [1] [nM] |
| --- | --- | --- | --- |
| CC[C@H](C)C(=O)O[C@H]1C[C@@H](C)C=C2C=C[C@H](C)[C@H](CC[C@@H]3C[C@@H](O)CC(=O)O3)C21 (some centres undefined) | -55 | -42 |  |
| CCC(C)(C)C(=O)O[C@H]1C[C@@H](C)C=C2C=C[C@H](C)[C@H](CC[C@@H]3C[C@@H](O)CC(=O)O3)C21 (some centres undefined) | -65 | -60 |  |
| CCC(C)(C)C(=O)O[C@@H]1C2C(=C[C@H](C)[C@H]1[C@H](C)O)C=C[C@H](C)[C@@H]2CC[C@@H]1C[C@@H](O)CC(=O)O1 (some centres undefined) | -28 | -32 |  |
| CCC(C)(C)C(=O)O[C@@H]1C2C(=C[C@H](C)[C@H]1[C@@H](O)c1ccccc1)C=C[C@H](C)[C@@H]2CC[C@@H]1C[C@@H](O)CC(=O)O1 (some centres undefined) | -25 | -31 |  |
| CCC(C)(C)C(=O)O[C@@H]1C2C(=C[C@H](C)[C@H]1CO)C=C[C@H](C)[C@@H]2CC[C@@H]1C[C@@H](O)CC(=O)O1 (some centres undefined) | -69 | 0 | 10.8 |
| CCC(C)(C)C(=O)O[C@@H]1C2C(=C[C@H](C)[C@@H]1O)C=C[C@H](C)[C@@H]2CC[C@@H]1C[C@@H](O)CC(=O)O1 (some centres undefined) | -45 | -36 |  |
| CC[C@H](C)C(=O)O[C@H]1CCC=C2C=C[C@H](C)[C@H](CC[C@@H]3C[C@@H](O)CC(=O)O3)[C@H]21 [MEVASTATIN] |  |  | 28.4 |
